Screens from PubChem BioAssay.
This is a sample that favours compounds with a hit; in the whole collection about 1.7% have one here.
Scp1 inh = Scp-1 phosphatase inhibitors, primary screen, biochemical, colorimetric, uHTS; Carboxy-terminal domain RNA polymerase II polypeptide A small phosphatase 1 (Homo …; AID 493091, 2011; 340,000 compounds, 0.88% hits; inhibition, % at 20 µM; Recombinant Scp1, phosphopeptide, malachite green phosphate absorbance;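 active means inhibition above about 50% at 20 µM, limit read from the data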;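 further: plate controls were DMSO wells with enzyme for no effect and wells lacking enzyme for full effect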
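System: SCP-1 catalytic domain; Reagent: Phospho 17-mer peptide substrate; Doses: one concentration, 20 µM, with 1.0% DMSO; Incubation: 45 min room-temperature reaction, 5 min colour, 30 min stabiliser; Signal: Phosphate-binding colour reagent, absorbance read at 630 nm.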
DNMT1 block = human DNMT1 methyltransferase inhibitors, primary screen, biochemical, molecular beacon, fluorescence, HinP1I cleavage, uHTS. inhibition (reported as % activation of signal), % at 10 µM. 360,000 compounds, 0.83% hits; in the data active means inhibition above about 50%
Target sequence (P26358 504-1616 limits assumed): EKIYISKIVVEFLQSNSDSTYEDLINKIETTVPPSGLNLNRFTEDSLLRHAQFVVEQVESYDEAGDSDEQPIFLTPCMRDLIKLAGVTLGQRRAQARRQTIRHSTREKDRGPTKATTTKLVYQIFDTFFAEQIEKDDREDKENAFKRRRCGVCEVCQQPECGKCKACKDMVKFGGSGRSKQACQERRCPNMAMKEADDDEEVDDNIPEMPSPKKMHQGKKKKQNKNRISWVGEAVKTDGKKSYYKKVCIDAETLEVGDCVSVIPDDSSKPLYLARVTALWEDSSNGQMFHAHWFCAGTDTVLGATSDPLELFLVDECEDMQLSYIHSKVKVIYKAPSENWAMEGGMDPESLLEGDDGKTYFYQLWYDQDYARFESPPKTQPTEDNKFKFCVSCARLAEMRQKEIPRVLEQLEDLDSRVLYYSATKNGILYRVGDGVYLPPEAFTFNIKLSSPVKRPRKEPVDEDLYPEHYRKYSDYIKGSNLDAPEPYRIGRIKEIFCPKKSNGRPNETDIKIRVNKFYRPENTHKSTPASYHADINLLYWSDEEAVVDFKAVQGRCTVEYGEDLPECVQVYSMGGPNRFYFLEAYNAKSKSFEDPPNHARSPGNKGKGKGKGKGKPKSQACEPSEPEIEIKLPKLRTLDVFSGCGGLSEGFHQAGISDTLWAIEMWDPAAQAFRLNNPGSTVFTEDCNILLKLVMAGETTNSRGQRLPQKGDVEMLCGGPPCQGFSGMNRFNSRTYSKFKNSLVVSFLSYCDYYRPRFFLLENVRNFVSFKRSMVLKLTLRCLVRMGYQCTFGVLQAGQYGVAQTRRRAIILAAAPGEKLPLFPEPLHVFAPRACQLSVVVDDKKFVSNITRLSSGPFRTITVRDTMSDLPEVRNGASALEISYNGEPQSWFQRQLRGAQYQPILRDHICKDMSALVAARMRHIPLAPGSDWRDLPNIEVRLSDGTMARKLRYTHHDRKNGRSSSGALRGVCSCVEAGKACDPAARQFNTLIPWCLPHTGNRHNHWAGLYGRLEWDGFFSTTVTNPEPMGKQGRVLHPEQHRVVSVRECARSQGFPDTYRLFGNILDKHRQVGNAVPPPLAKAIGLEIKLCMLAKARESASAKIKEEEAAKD
SUMO1 PPI mod = modulators of SUMO1 protein-protein interactions, primary screen, biochemical, uHTS; SUMO1 binding to a labelled peptide, TR-FRET, 1 h; inhibition, % at 20 µM; 360,000 compounds, 0.33% hits; AID 602429, 2012; in the data active means inhibition above about 37%
LMPTP inh = LMPTP phosphatase inhibitors, primary screen, biochemical, fluorescence intensity, uHTS; 360,000 compounds, 0.22% hits; inhibition, % at 20 µM; Low molecular weight phosphotyrosine protein phosphatase (Homo sapiens), P24666; AID 651560, 2012; recombinant LMPTP-A, OMFP fluorogenic substrate;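 active means compounds that cut the enzyme signal by at least half of the control window in the single-dose screen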;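 further: plate controls were DMSO wells with enzyme plus substrate for no effect and substrate without enzyme for full effect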
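Assay system: LMPTP-A enzyme. Input: 0.625 nM LMPTP-A final. Probe or stimulus: 400 µM OMFP. Compound dosing: single 20 µM dose. Schedule: 50 min dark incubation at room temperature. Detection: fluorescence intensity of OMFP turnover product. Read-out: percent inhibition versus substrate-only and uninhibited controls. Benchmarks: no-enzyme low control, uninhibited high control.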
STEP inh = STEP phosphatase inhibitors, primary screen, biochemical, fluorescence intensity, uHTS | Tyrosine-protein phosphatase non-receptor type 5 (Homo sapiens), P54829 | 360,000 compounds, 0.25% hits | recombinant STEP, OMFP fluorogenic substrate | inhibition, % at 20 µM;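 active means inhibition at 20 µM, scaled per plate between control wells, above about 37%, limit read from the data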;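 further: 0% = DMSO with enzyme and substrate and 100% = substrate only without enzyme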
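Test system: STEP tyrosine phosphatase / Reagent: OMFP at 25 µM / Doses: 20 µM, 1% DMSO / Read-out: percent inhibition scaled to no-enzyme and uninhibited-enzyme controls, plate-pattern corrected / Detection: FITC-channel fluorescence of OMFP product / Medium: Bis-Tris buffer pH 6.0, 2.5 mM DTT, 0.005% Tween 20 / Schedule: 20 min at room temperature, dark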
Scp1 confirm = Scp-1 phosphatase inhibitors, retest, confirmation, biochemical, colorimetric, single concentration | inhibition, % at 20 µM | recombinant SCP-1 catalytic domain, phosphate release, malachite green absorbance | shares compounds with Scp1 inh | 2,500 compounds, 61% hits;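 further: plate controls were DMSO with enzyme for no effect and buffer wells lacking enzyme for full effect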
Scp-1 MG ctr = colorimetric readout interference by compounds, confirmation, artefact control for Scp-1 inhibitor project, biochemical, single concentration; 2,500 tested, under 10 active; shares compounds with Scp1 inh; Colorimetric interference counterscreen, malachite green absorbance 630 nm; apparent inhibition (interference), % at 20 µM;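 further: compounds added after enzyme reaction finished so only phosphate colour detection is probed; plate controls were DMSO wells with completed Scp-1 reaction for no effect and substrate wells lacking enzyme for full effect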
Scp1 DSF = Scp-1 binding by thermal shift, confirmation, orthogonal assay for Scp-1 inhibitor project, biophysical, differential scanning fluorimetry; shares compounds with Scp1 inh; Recombinant SCP1, Sypro Orange thermal shift Tm; thermal shift relative to vanadate control, % at 40 µM; 1,500 compounds, 25% hits; AID 540329, 2011;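 active means substances whose mean melting-temperature shift, as a percentage of the reference inhibitor's shift, reaches about 5.3%, limit read from the data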;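 further: 0% = Tm of DMSO wells and 100% = Tm with sodium orthovanadate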
Numbers without * were called inactive; . = not tested or not shown.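 How the source made its calls, unless noted: active means inhibition of at least 30% at 20 µM; inactive means the rest.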

SMILES	Scp1 inh	DNMT1 block	SUMO1 PPI mod	LMPTP inh	STEP inh	Scp1 confirm	Scp-1 MG ctr	others
O=[N+]([O-])c1cccc(C2N3CCCN23)c1 (configuration not stated)	-5	0	-8	-3	0	.	.
CC(C)[N+]12CCC(CC1)C(C(O)(c1ccccc1)c1ccccc1)C2 (configuration not stated)	99*	1	3	-1	-4	87*	-11	Scp1 DSF=-27
CC(C)Cc1[nH]c(=O)c(C#N)c2c1CCC2	87*	-1	0	0	0	-7	-10
CCOC(=O)CNC(=O)N1Cc2ccccc2-n2nncc2C1	.	2	0	-2	0	.	.
CCOC(=O)c1ccccc1C(=O)OCC	-12	6	3	-2	-3	.	.
CN1CCN(C(=O)COc2ccc(N(C)S(=O)(=O)c3ccc(F)cc3)cc2)CC1	68*	-1	-1	0	-3	-10	-11
C[C@]12CCC3C(CC[C@H]4C[C@@H](O)CC[C@]34C)C1C[C@@H](Br)[C@@H]2O (some centres not stated)	59*	.	.	.	.	-4	-8
CN1C(=O)NC(=O)/C(=C/c2ccc([N+](=O)[O-])s2)C1=O	2	10	29	3	6	.	.
CN(C)C(=O)OCc1n(C)cc[n+]1C	-6	2	11	-1	-2	.	.
COc1ccc(C=C2C(=O)NC(=S)NC2=O)cc1OC	10	0	-3	-2	0	.	.
O=C(NN=Cc1ccc(N(CCCl)CCCl)cc1)C(=O)c1c[nH]c2ccccc12	-8	-13	-6	2	-2	.	.
CNC(C(=O)c1ccccc1)C(OC(C)=O)c1cccc([N+](=O)[O-])c1 (configuration not stated)	88*	-4	-22	0	1	-10	-10
NC(Cc1ccc(F)cc1)c1csc(Nc2ccccn2)n1 (configuration not stated)	.	-2	-7	-2	0	.	.
CS(=O)(=O)c1ccc(C2=C(CNC(=O)c3nccs3)[C@H]3CC[C@@H](C2)N3Cc2ccco2)cc1	.	3	5	0	-1	.	.
C[n+]1c(-c2ccccc2)c2cc(N)ccc2c2ccc(N)cc21	-4	61*	46*	81*	6	.	.
Cc1ccc2c(c1)C1CN(C)CCC1N2C(=O)c1cccs1 (configuration not stated)	-12	-1	2	0	-3	.	.
CC(C)(C)n1nnnc1C(c1ccnc2ccccc12)N1CCC2(CC1)C(=O)NCN2c1ccccc1 (configuration not stated)	.	-4	1	2	-2	.	.
Cc1ccc(N2C(=O)NC(=O)/C(=C/C=C/c3ccco3)C2=O)cc1	6	30	6	0	-1	.	.
O=C(O)c1ccccc1-c1ccc(C=C2C(=O)N(c3ccccc3)C(=S)N(c3ccccc3)C2=O)o1	58*	28	24	4	4	54*	-11	Scp1 DSF=2
CCN(CC)P(c1n(C)cc[n+]1C)N(CC)CC	99*	3	-1	0	4	83*	-11	Scp1 DSF=-26
CC(C)CC(NC(=O)CCCNC(=O)CCC(=O)OC1O[C@H]2OC3(C)CC[C@H]4[C@H](C)CCC(C1C)C24OO3)C(=O)O (some centres not stated)	95*	4	-1	-1	-4	-12	-13
COc1ccc2c3c1OC1C(O)C=CC4C(C2)[N+](C)(C)CCC341 (configuration not stated)	89*	-1	-1	-1	-2	78*	-13	Scp1 DSF=-20
C[C@H]1[C@H](OC(=O)CCC(=O)NCc2ccc(C(=O)O)cc2)O[C@@H]2O[C@@]3(C)CC[C@H]4[C@H](C)CC[C@@H]1C24OO3	4	0	8	0	-1	.	.
O=C(O)c1ccc2c(c1)C1C(Cl)C(Sc3ccccc3[N+](=O)[O-])CC1C(c1cccc([N+](=O)[O-])c1)N2 (configuration not stated)	-7	71*	46*	6	6	.	.
CCOc1cc(C=C2C(=O)NC(=S)NC2=O)ccc1O	50	-4	-3	2	-3	7	-16
SMILES	Scp1 inh	DNMT1 block	SUMO1 PPI mod	LMPTP inh	STEP inh	Scp1 confirm	Scp-1 MG ctr	others
COc1cc2c3c(c1OC)-c1cc(O)ccc1CC3NCC2 (configuration not stated)	-7	0	1	-1	7	.	.
CCOc1ccc(N2C(=O)/C(=C\c3cccs3)C(=O)NC2=S)cc1	11	.	.	.	.	.	.
CCN(CC)P(=O)(c1n(CC)cc[n+]1CC)N(CC)CC	103*	2	3	3	-3	80*	-19	Scp1 DSF=-10
CCOC(=O)[C@]12Cc3cc(C)ccc3[C@H]1N(C)C(=O)c1cc(OC)ccc12	.	.	4	1	.	.	.
CCC(CO)(C(=O)OC1C[N+]2(C)CCC1CC2)c1ccccc1 (configuration not stated)	94*	1	-2	0	1	80*	-17	Scp1 DSF=-1
O=[N+]([O-])c1cccc(O)c1	-3	0	-14	-2	-2	.	.
CC(C)[N+](C)(CCC(C(N)=O)(c1ccccc1)c1ccccc1)C(C)C	99*	3	1	-1	-1	91*	-7	Scp1 DSF=-12
O=C1c2cccc(N3CCNCC3)c2C2CCCCN12 (configuration not stated)	.	-8	2	-1	3	.	.
CCCC[N+]12CCC(CC1)C(=C(c1ccccc1)c1ccccc1)C2	98*	2	2	0	1	86*	-7	Scp1 DSF=0
